A short description of the data set: Transmission electron microscopy of the peptide assemblies. Format: physicochemical. Conditions: TEM; after ALP 1 U/mL, 1.0 wt% in PBS buffer pH 7.4, 24 hours, 37 °C. The gist of the method: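 Phosphopeptide (1.0 wt% total, pH 7.4 PBS) was dephosphorylated with alkaline phosphatase (1 U/mL) for 24 h at 37 °C. Samples went onto 400 mesh copper grids coated with continuous carbon film (~35 nm), were stained with uranyl acetate and air-dried, then imaged by TEM. Nanofiber width was measured from the images.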

Regarding Nap-wwy [compound 1], the “Diameter (width) of the nanofibers” value amounted to 7 ± 2 nm.

The record behind these values is publication PMC9017786 (Peptide science (Hoboken, N.J.), 2020).
